# ChEMBL document CHEMBL4145692, “Discovery of a Locally and Orally Active CXCL12 Neutraligand (LIT-927) with Anti-inflammatory Effect in a Murine Model of Allergic Airway Hypereosinophilia” (J Med Chem, 2018)
# The source made the active and inactive calls. The calls are words filed in the database; no cut-off is given here.
# Legend:
# [1] = target: T1, Stromal cell-derived factor 1 (Homo sapiens, UniProt P48061); assay: Binding affinity to Texas Red-labelled CXCL12 (unknown origin) assessed as inhibition of CXCL12-Texas Red binding to EGFP-labeled human CXCR4 expressed in HEK293 cell membranes pre-incubated for 1 hr by FRET-based binding assay
# T1 sequence (P48061 whole entry): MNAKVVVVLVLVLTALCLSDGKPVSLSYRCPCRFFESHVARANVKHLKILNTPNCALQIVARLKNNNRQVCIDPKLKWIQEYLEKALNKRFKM
# How it was run: (§1)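 HEK-293 cells stably expressing human EGFP-CXCR4, 10⁶ cells/ml in HEPES buffer pH 7.4 with 0.1% BSA, 21 °C. CXCL12-Texas Red (100 nM) was preincubated 1 h at room temperature with compound or DMSO, then added at t=150 s. FRET read as loss of EGFP emission at 510 nm (excitation 470 nm) up to equilibrium. Ki from dose-response curves.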
# [2] = Kinetic solubility in pH 7.4 HEPES-BSA buffer at 5 uM incubated for 24 hrs at 20 degC by HPLC method; format: physicochemical; details: read-out: Kinetic_solubility
# How it was run: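 Compound added from 10 mM DMSO stock to 5 μM in pH 7.4 HEPES-BSA buffer (1 g/L BSA), shaken 24 h at 20 °C. After centrifugation, supernatant concentration measured by HPLC against 5 and 10 μM standards.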
# [3] = test system: Mus musculus; assay: Inhibition of eosinophil infiltration in Balb/c mouse model of 8 day model of allergic eosinophilic airway inflammation at 300 nmol/kg dosed intranasally 2 hrs before ovalbumin challenge by hemocytometry; format: functional; details: for inhibition in vivo at 0.3 µmol/kg: inhaled or nasal
# How it was run: (§2)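 OVA/alum-sensitized Balb/c mice challenged intranasally with OVA on days 5–7. Compounds at 300 nmol/kg in 10% PBS/Cdx given intranasally 2 h before each challenge. BAL 24 h after the last challenge; eosinophils, neutrophils and lymphocytes counted by hemocytometer and differential cytospin; n=6/group.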
# [4] = Thermodynamic solubility in pH 7.4 PBS buffer incubated for 24 hrs at 22 degC by HPLC method; format: physicochemical; details: read-out: Therm_solubility
# How it was run: (§3)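 Powder dissolved to saturation in pH 7.4 PBS (100 mM sodium phosphate, 150 mM NaCl), or in PBS with 10% Cdx, and shaken 24 h. After centrifugation, supernatant quantified by HPLC against a per-compound calibration line prepared from the DMSO stock.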
# [5] = test system: Mus musculus; assay: Inhibition of macrophages infiltration in Balb/c mouse model of 8 day model of allergic eosinophilic airway inflammation at 300 nmol/kg dosed intranasally 2 hrs before ovalbumin challenge by hemocytometry; format: functional, organism-based
# [6] = Chemical stability in pH 7.4 PBS buffer assessed as parent compound remaining at 10 uM incubated for 24 hrs by RP-HPLC method; format: physicochemical; details: read-out: Stability
# How it was run: (§4)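 Compound diluted from DMSO stock to 10 μM final (1% DMSO) in PBS pH 7.4, or in PBS with 10% w/w (2-hydroxypropyl)-β-cyclodextrin. Sampled at t0, 2, 4, 6 and 24 h and injected directly onto RP-HPLC. Percent remaining relative to t0 from peak area.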
# [7] = Thermodynamic solubility in pH 7.4 PBS/Cdx buffer incubated for 24 hrs at 22 degC by HPLC method; format: physicochemical; details: read-out: Therm_solubility; how it was run: as §3
# [8] = Chemical stability in pH 7.4 PBS/Cdx buffer assessed as parent compound remaining at 10 uM incubated for 24 hrs by RP-HPLC method; format: physicochemical; details: read-out: Stability; how it was run: as §4
# [9] = test system: Mus musculus; assay: Inhibition of lymphocytes infiltration in Balb/c mouse model of 8 day model of allergic eosinophilic airway inflammation at 300 nmol/kg dosed intranasally 2 hrs before ovalbumin challenge by hemocytometry; format: functional, organism-based; how it was run: as §2
# [10] = target: T1, Stromal cell-derived factor 1; assay: Binding affinity to Texas Red-labelled CXCL12 (unknown origin) assessed as inhibition of CXCL12-Texas Red binding to EGFP-labeled human CXCR4 expressed in HEK293 cell membranes at 30 uM pre-incubated for 1 hr by FRET-based binding assay; how it was run: as §1
SMILES,Ki [1],"solubility kinetic at 24 h, 5 µM [2]",further results
COc1cc(C(=O)/C=C/c2ccc(Cl)cc2)ccc1O,> 10000 nM,> 5 µM,
COc1cc(/C=C/C(=O)c2cc(Cl)ccc2Cl)ccc1O,53 nM,> 5 µM,
COc1cc(/C=C/C(=O)c2ccc(C(F)(F)F)cc2)ccc1O,1070 nM,> 5 µM,
CNc1nc(-c2ccc(Cl)cc2)cc(-c2ccc(O)c(OC)c2)n1,> 10000 nM,> 5 µM,
COc1cccc(/C=C/C(=O)c2ccc(Cl)cc2)c1,> 10000 nM,0.36 µM,
COc1cc(/C=C/C(=O)c2c(Cl)cccc2Cl)ccc1O,71 nM,> 5 µM,
COc1cc(-c2cc(-c3ccc(Cl)cc3)nc(N)n2)ccc1O,> 10000 nM,> 5 µM,
O=C(/C=C/c1ccc(O)c(O)c1)c1ccc(Cl)cc1,350 nM,> 5 µM,
O=C(/C=C/c1ccc(O)cc1)c1ccc(Cl)cc1,625 nM,> 5 µM,
COc1cc(/C=C/C(=O)c2ccc(C(C)C)cc2)ccc1O,25 nM,1.92 µM,
COc1cc(/C(C)=C/C(=O)c2ccc(Cl)cc2)ccc1O,> 10000 nM,2.6 µM,
COc1cc(/C=C(\C)C(=O)c2ccc(Cl)cc2)ccc1O,> 5000 nM,> 5 µM,
COc1cc(C2CC(c3ccc(Cl)cc3)=NN2)ccc1O (stereo not drawn),107 nM,> 5 µM,"inhibition in vivo at 0.3 µmol/kg [3]: 39%; solubility thermodynamic at 24 h [4]: 34.6 µM; inhibition [5]: inactive; remaining at 24 h, 10 µM [6]: 78%; solubility thermodynamic at 24 h [7]: > 3000 µM; remaining at 24 h, 10 µM [8]: 98%; inhibition [9]: inactive"
COc1cc(/C=C2\Oc3cc(Cl)ccc3C2=O)ccc1O,203 nM,> 5 µM,"inhibition [3]: inactive; solubility thermodynamic at 24 h [4]: 1.9 µM; remaining at 24 h, 10 µM [6]: 100%; solubility thermodynamic at 24 h [7]: 330 µM; remaining at 24 h, 10 µM [8]: 100%"
O=C(/C=C/c1ccc2c(c1)OCCO2)c1ccc(Cl)cc1,1380 nM,> 5 µM,
COc1cc(/C=C/C(=O)c2ccc(Cl)cc2)ccc1N,> 10000 nM,> 5 µM,
COc1cc(/C=C/C(=O)c2cccc(Cl)c2)ccc1O,,> 5 µM,inhibition [10]: 25%
Cl.NCCOc1cc(/C=C/C(=O)c2ccc(Cl)cc2)ccc1O,357 nM,> 5 µM,"inhibition [3]: inactive; solubility thermodynamic at 24 h [4]: 4.2 µM; inhibition [5]: inactive; remaining at 24 h, 10 µM [6]: 100%; solubility thermodynamic at 24 h [7]: > 5000 µM; remaining at 24 h, 10 µM [8]: 100%; inhibition [9]: inactive"
COc1cc(-c2cc(-c3ccc(Cl)cc3)nc(C)n2)ccc1O,1680 nM,> 5 µM,
COc1cc(/C=C2\COc3cc(Cl)ccc3C2=O)ccc1O,357 nM,> 5 µM,"inhibition [3]: inactive; solubility thermodynamic at 24 h [4]: 0.5 µM; remaining at 24 h, 10 µM [6]: 100%; solubility thermodynamic at 24 h [7]: 933 µM; remaining at 24 h, 10 µM [8]: 100%"
COc1cc(C2CC(c3ccc(Cl)cc3)=NN2C(C)=O)ccc1O (stereo not drawn),> 10000 nM,> 5 µM,
COc1cc(/C=C/C(=O)c2ccc(Cl)c(Cl)c2)ccc1O,714 nM,> 5 µM,
COc1cc(/C=C/C(=O)c2ccc(Br)cc2)ccc1O,44 nM,> 5 µM,

SMILES,Ki [1],"solubility kinetic at 24 h, 5 µM [2]",further results
COc1cc(/C=C/C(=O)c2ccc(Cl)cc2F)ccc1O,107 nM,> 5 µM,
COc1cc(/C=C/C(=O)c2ccc(Cl)cc2)ccc1[N+](=O)[O-],> 10000 nM,> 5 µM,
O=C(/C=C/c1ccc(O)c(C(=O)O)c1)c1ccc(Cl)cc1,> 10000 nM,> 5 µM,
COc1ccc(C(=O)/C=C/c2ccc(O)c(OC)c2)cc1,1780 nM,> 5 µM,
COc1cc(/C=C/C(=O)c2ccncc2)ccc1O,> 10000 nM,> 5 µM,
COc1cc(-c2cc(-c3ccc(Cl)cc3)n[nH]2)ccc1O,> 10000 nM,,
COc1cc(CCC(=O)c2ccc(Cl)cc2)ccc1O,> 10000 nM,,
COCOc1ccc(/C=C/C(=O)c2ccc(Cl)cc2O)cc1OC,,,inhibition [5]: inactive; inhibition [9]: inactive
COc1cc(/C=C/C(=O)c2ccc(C(=O)O)cc2)ccc1O,5350 nM,> 5 µM,
COc1cc(/C=C/C(=O)c2cccnc2)ccc1O,> 10000 nM,> 5 µM,
Cl.NCCOCCOc1cc(/C=C/C(=O)c2ccc(Cl)cc2)ccc1O,1070 nM,> 5 µM,
COc1cc(/C=C/C(=O)c2ccccc2Cl)ccc1O,107 nM,> 5 µM,
COc1ccc(/C=C/C(=O)c2ccc(Cl)cc2)cc1OC,> 10000 nM,> 5 µM,
Cl.NCCOCCOCCOc1cc(/C=C/C(=O)c2ccc(Cl)cc2)ccc1O,475 nM,> 5 µM,
COc1cc(/C=C/C(=O)c2ccc(Cl)cc2Cl)ccc1O,48 nM,> 5 µM,
COc1cc(/C=C2\Cc3cc(Cl)ccc3C2=O)ccc1O,107 nM,0.88 µM,
COc1ccc(/C=C/C(=O)c2ccc(Cl)cc2)cc1O,> 10000 nM,> 5 µM,
COc1cc(/C=C/C(=O)c2cccc(Cl)c2Cl)ccc1O,357 nM,> 5 µM,
Cl.NCCOCCOc1cc(/C=C2\Cc3cc(Cl)ccc3C2=O)ccc1O,496 nM,> 5 µM,inhibition [5]: inactive; inhibition [9]: inactive
COc1cc(/C=C/C(=O)c2ccc(F)cc2)ccc1O,430 nM,> 5 µM,
COc1cc(/C=C/C(=O)c2ccc(I)cc2)ccc1O,107 nM,> 5 µM,"inhibition in vivo at 0.3 µmol/kg [3]: 36%; solubility thermodynamic at 24 h [4]: 1.2 µM; inhibition [5]: inactive; remaining at 24 h, 10 µM [6]: 100%; solubility thermodynamic at 24 h [7]: 319 µM; remaining at 24 h, 10 µM [8]: 100%; inhibition [9]: inactive"
COc1cc(/C=C/C(=O)c2ccc(C)cc2)ccc1O,285 nM,> 5 µM,
COc1cc(/C=C/C(=N/O)c2ccc(Cl)cc2)ccc1O,> 10000 nM,> 5 µM,
